Source: ChEMBL document CHEMBL1140079, “Discovery of orally bioavailable cathepsin S inhibitors for the reversal of neuropathic pain” (J Med Chem, 2008)
Blank lines part the entries; values can stand above or below the compound they belong to. Active and inactive are the calls of the source.

Experiments:
Cathepsin S [1] = biological target: Cathepsin S (Homo sapiens, UniProt P25774); experiment: Inhibition of human recombinant cathepsin S by fluorescence assay
In short: (§1)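 Recombinant human enzymes in a fluorescence assay; substrate Z-Phe-Arg-MCA for cathepsins K and L, Z-Leu-Leu-Arg-MCA for cathepsin S. Means of two experiments, each run in duplicate; individual points within a 2-fold range of each other.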

Cathepsin K [2] = biological target: T1, Cathepsin K (Homo sapiens, UniProt P43235); experiment: Inhibition of human recombinant cathepsin K by fluorescence assay; in short: as §1
T1 sequence (P43235 whole entry): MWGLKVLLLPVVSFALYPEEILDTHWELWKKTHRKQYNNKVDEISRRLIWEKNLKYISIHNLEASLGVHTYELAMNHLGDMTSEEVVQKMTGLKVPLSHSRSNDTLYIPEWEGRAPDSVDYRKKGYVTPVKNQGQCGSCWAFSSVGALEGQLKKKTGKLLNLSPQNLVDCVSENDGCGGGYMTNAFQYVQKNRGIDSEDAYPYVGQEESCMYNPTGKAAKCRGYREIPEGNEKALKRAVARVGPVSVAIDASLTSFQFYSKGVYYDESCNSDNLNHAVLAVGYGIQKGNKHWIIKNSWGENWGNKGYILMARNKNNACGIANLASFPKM

Procathepsin L [3] = biological target: Procathepsin L (Homo sapiens, UniProt P07711); experiment: Inhibition of human recombinant cathepsin L by fluorescence assay; in short: as §1
Homo sapiens [4] = species: Homo sapiens; experiment: Selectivity for human recombinant cathepsin S over human cathepsin B
Homo sapiens [5] = species: Homo sapiens; experiment: Selectivity for human recombinant cathepsin S over human cathepsin C
Homo sapiens [6] = species: Homo sapiens; experiment: Selectivity for human recombinant cathepsin S over human cathepsin H
Homo sapiens [7] = species: Homo sapiens; experiment: Selectivity for human recombinant cathepsin S over human cathepsin X
Cathepsin B = Cathepsin B (Homo sapiens, UniProt P07858); experiment: Inhibition of human cathepsin B
Dipeptidyl peptidase 1 = Dipeptidyl peptidase 1 (Homo sapiens, UniProt P53634); experiment: Inhibition of human cathepsin C
Pro-cathepsin H = biological target: T2, Pro-cathepsin H (Homo sapiens, UniProt P09668); experiment: Inhibition of human cathepsin H
T2 sequence (P09668 whole entry): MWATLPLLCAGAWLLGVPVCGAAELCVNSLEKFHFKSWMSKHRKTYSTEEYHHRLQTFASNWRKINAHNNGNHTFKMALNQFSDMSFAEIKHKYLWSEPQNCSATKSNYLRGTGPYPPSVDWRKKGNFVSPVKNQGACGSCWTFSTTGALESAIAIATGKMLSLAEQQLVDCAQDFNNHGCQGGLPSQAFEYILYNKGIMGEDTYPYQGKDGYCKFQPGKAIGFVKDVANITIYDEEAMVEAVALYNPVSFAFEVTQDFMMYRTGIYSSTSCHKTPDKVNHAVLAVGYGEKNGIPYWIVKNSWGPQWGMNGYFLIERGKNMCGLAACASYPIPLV

[8] = Inhibition of human cathepsin X
[9] = biological target: Cathepsin S (Mus musculus) (UniProt O70370); experiment: Inhibition of cathepsin S-mediated proteolytic cleavage of MHC2 associated invariant chain in mouse splenocytes assessed as induction of accumulation of lip10; assay type: cell-based
[10] = Plasma clearance in Sprague-Dawley rat at 1 mg/kg, iv and 3 mg/kg, po by LC/MS analysis; assay type: ADME, organism-based
In short: (§2)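 Male Sprague-Dawley rats dosed orally at 3 mg/kg as a suspension and intravenously at 1 mg/kg as a bolus. Plasma levels quantified by LC/MS. Oral AUC and Cmax dose-normalized to 1 mg/kg. Means ± SD of three individual experiments.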

[11] = Terminal elimination half life in Sprague-Dawley rat at 1 mg/kg, iv by LC/MS analysis; assay type: ADME, organism-based; set-up: dose 1 mg/kg, route intravenous; conditions: in vivo; in short: as §2
[12] = Bioavailability in Sprague-Dawley rat at 1 mg/kg, iv and 3 mg/kg, po by LC/MS analysis; assay type: ADME, organism-based; conditions: in vivo; in short: as §2
[13] = Cmax in Sprague-Dawley rat at 3 mg/kg, po by LC/MS analysis; assay type: ADME, organism-based; set-up: dose 3 mg/kg, route oral; conditions: in vivo; in short: as §2
[14] = Volume of distribution in Sprague-Dawley rat at 1 mg/kg, iv and 3 mg/kg, po by LC/MS analysis; assay type: ADME, organism-based; conditions: in vivo; in short: as §2
[15] = Inhibition of rat cathepsin S glycine 137 mutant by fluorescence assay
In short: (§3)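 Recombinant rat cathepsins K, L, S (137Gly and 137Cys forms) and mouse cathepsin S in a fluorescence assay. Substrates: Z-Phe-Arg-MCA for K and L, Z-Leu-Leu-Arg-MCA for S. IC50 reported as means ± SD of three experiments.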

[16] = Inhibition of rat cathepsin S cysteine 137 mutant by fluorescence assay; in short: as §3
Cathepsin K [17] = biological target: T3, Cathepsin K (Rattus norvegicus, UniProt O35186); experiment: Inhibition of rat cathepsin K by fluorescence assay; in short: as §3
T3 sequence (O35186 whole entry): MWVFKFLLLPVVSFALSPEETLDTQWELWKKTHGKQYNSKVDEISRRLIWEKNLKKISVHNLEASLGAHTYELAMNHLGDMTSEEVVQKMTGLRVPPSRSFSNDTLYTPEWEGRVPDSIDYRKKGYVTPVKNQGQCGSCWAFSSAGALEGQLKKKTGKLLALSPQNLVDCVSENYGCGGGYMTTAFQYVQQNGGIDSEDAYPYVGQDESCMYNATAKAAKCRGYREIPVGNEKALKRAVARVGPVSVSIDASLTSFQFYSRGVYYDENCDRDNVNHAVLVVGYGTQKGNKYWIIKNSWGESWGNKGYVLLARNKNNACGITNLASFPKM

Procathepsin L [18] = biological target: T4, Procathepsin L (Rattus norvegicus, UniProt P07154); experiment: Inhibition of rat cathepsin L by fluorescence assay; in short: as §3
T4 sequence (P07154 whole entry): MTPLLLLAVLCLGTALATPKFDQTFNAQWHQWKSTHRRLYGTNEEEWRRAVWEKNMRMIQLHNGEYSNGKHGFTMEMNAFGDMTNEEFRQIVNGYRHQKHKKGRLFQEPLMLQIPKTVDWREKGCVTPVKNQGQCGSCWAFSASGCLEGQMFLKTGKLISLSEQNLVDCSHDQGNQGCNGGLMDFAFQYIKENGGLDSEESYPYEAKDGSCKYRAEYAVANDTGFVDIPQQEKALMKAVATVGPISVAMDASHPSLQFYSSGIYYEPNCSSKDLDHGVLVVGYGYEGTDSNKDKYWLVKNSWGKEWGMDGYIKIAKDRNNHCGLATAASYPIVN

Cathepsin S [19] = biological target: Cathepsin S (Mus musculus, UniProt O70370); experiment: Inhibition of mouse cathepsin S by fluorescence assay; in short: as §3
Rattus norvegicus [20] = species: Rattus norvegicus; experiment: Selectivity for rat cathepsin S glycine 137 mutant over rat cathepsin K
In short: (§4)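 Recombinant rat cathepsins in a fluorescence assay with MCA substrates: Z-Leu-Leu-Arg-MCA for cathepsin S (137Gly form), Z-Phe-Arg-MCA for K and L, and Z-Arg-Arg-MCA for B. IC50 values were taken as means ± SD of three experiments, and selectivity was compared from the IC50 values against the S enzyme and each other cathepsin.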

Rattus norvegicus [21] = species: Rattus norvegicus; experiment: Selectivity for rat cathepsin S glycine 137 mutant over rat cathepsin L; in short: as §4
Rattus norvegicus [22] = species: Rattus norvegicus; experiment: Selectivity for rat cathepsin S glycine 137 mutant over rat cathepsin B; in short: as §4
Rattus norvegicus [23] = species: Rattus norvegicus; experiment: Reversal of neuropathic mechanical hyperalgesia in Wistar rat sciatic nerve ligation model with cathepsin S glycine 137 mutation; assay type: functional, organism-based
In short: (§5)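 Partial sciatic nerve ligation in Wistar rats genotyped as 137Gly cathepsin S, with established mechanical hyperalgesia. Oral dosing in 0.5% methylcellulose/water; repeat regimen twice daily for 5 days, paw withdrawal thresholds 3 h post-dose. 6 animals/group; % reversal of hyperalgesia, mean ± SEM; ANOVA with Tukey's HSD versus vehicle.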

Rattus norvegicus [24] = species: Rattus norvegicus; experiment: Reversal of neuropathic mechanical hyperalgesia in Wistar rat sciatic nerve ligation model with cathepsin S cysteine 137 mutation; assay type: functional, organism-based
Rattus norvegicus [25] = experiment: Reversal of neuropathic mechanical hyperalgesia in Wistar rat sciatic nerve ligation model assessed as paw withdrawal threshold at 30 mg/kg, po administered twice daily for 5 days after 3 hrs; assay type: functional; in short: as §5
Cytochrome P450 1A2 = biological target: T5, Cytochrome P450 1A2 (Homo sapiens, UniProt P05177); experiment: Inhibition of CYP1A2 at 10 uM; assay type: ADME
T5 sequence (P05177 whole entry): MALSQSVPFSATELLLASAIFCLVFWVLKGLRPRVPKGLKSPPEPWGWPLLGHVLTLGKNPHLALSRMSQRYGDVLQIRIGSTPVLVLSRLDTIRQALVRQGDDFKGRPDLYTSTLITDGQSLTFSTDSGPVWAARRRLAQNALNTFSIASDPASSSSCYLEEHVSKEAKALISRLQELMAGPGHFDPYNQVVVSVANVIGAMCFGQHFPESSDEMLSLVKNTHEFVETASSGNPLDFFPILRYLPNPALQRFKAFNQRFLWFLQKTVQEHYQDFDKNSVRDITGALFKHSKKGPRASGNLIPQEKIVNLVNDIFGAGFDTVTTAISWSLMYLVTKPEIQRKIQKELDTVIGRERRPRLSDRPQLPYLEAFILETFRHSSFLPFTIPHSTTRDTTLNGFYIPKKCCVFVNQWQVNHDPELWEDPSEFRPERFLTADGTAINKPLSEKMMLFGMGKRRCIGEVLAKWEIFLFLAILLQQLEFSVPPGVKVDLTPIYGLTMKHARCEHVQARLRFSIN
In short: (§6)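 Tested against a panel of cytochrome P450 enzymes at a maximum concentration of 10 µM.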

Cytochrome P450 2C9 = Cytochrome P450 2C9 (Homo sapiens, UniProt P11712); experiment: Inhibition of CYP2C9 at 10 uM; assay type: ADME; in short: as §6
Cytochrome P450 2C19 = Cytochrome P450 2C19 (Homo sapiens, UniProt P33261); experiment: Inhibition of CYP2C19 at 10 uM; assay type: ADME; in short: as §6
Cytochrome P450 2D6 = Cytochrome P450 2D6 (Homo sapiens, UniProt P10635); experiment: Inhibition of CYP2D6 at 10 uM; assay type: ADME; in short: as §6
Cytochrome P450 3A4 = Cytochrome P450 3A4 (Homo sapiens, UniProt P08684); experiment: Inhibition of CYP3A4 at 10 uM; assay type: ADME; in short: as §6
[26] = Genotoxicity in liver S9 fraction by Ames test; assay type: toxicity, subcellular
In short: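 Standard Ames test run with liver S9 enzyme.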

[27] = biological target: Cathepsin S (Mus musculus) (UniProt O70370); experiment: Inhibition of cathepsin S-mediated proteolytic cleavage of MHC2 associated invariant chain in mouse splenocytes assessed as induction of accumulation of lip10 at 1 µM

Chain of Procathepsin L (Homo sapiens, UniProt P07711) (P07711 whole entry): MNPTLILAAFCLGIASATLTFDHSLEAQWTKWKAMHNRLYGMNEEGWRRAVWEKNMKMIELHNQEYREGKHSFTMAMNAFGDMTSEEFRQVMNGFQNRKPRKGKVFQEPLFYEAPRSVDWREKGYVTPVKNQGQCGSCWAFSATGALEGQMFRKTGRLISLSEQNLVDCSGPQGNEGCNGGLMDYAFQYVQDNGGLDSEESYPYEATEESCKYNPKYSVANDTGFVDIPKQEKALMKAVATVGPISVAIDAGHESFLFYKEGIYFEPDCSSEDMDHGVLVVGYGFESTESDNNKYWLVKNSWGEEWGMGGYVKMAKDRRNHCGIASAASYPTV
Chain of Cathepsin S (Homo sapiens, UniProt P25774) (P25774 whole entry): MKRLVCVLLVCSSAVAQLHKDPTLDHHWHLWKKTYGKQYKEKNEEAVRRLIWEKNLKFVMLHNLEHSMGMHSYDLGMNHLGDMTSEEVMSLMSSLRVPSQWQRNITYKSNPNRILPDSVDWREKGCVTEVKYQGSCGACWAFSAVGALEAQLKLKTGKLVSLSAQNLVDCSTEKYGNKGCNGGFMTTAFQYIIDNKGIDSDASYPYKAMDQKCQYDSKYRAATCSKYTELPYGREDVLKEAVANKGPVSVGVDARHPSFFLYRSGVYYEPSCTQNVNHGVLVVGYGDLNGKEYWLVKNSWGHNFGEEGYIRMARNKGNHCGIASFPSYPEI
Chain of Cytochrome P450 3A4 (P08684 whole entry): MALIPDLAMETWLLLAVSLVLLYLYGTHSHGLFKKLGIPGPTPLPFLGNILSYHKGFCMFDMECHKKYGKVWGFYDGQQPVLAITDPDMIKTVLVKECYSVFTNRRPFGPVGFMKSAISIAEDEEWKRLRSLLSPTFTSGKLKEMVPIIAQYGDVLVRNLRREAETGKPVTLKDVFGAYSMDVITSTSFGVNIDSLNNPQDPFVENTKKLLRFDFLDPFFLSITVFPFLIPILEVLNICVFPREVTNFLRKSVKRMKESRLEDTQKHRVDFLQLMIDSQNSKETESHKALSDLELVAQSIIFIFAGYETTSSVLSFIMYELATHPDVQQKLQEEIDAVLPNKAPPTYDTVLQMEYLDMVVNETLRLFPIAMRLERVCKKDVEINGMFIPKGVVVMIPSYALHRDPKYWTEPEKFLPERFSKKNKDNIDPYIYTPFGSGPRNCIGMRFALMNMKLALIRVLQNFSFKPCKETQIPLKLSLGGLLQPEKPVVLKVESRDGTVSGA
Chain of Cytochrome P450 2C9 (P11712 whole entry): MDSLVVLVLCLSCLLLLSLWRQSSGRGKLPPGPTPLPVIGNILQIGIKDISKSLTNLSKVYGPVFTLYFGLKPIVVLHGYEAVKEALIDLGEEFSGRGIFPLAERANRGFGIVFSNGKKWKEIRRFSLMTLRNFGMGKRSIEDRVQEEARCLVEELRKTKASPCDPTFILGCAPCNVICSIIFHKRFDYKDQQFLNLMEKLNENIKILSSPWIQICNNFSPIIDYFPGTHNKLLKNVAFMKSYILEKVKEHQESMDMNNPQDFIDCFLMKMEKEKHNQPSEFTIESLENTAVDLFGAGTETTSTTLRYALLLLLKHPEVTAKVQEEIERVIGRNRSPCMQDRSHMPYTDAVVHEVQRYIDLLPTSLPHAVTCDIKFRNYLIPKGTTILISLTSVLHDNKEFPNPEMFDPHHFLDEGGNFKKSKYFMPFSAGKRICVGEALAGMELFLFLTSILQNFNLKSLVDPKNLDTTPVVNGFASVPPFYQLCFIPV
Chain of Cytochrome P450 2C19 (P33261 whole entry): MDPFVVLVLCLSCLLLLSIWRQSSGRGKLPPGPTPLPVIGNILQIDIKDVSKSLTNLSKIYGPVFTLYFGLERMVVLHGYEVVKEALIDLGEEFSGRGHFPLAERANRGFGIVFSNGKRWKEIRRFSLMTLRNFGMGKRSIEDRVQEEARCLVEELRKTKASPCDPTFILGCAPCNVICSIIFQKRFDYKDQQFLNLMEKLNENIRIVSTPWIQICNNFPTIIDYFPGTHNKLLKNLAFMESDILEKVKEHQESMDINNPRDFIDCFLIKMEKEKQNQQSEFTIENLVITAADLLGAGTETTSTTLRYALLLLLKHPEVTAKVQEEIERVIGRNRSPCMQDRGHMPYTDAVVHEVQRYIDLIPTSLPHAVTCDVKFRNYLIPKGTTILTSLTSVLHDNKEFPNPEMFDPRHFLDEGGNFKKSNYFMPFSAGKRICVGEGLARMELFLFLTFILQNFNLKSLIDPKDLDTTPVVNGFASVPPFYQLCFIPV
Chain of Dipeptidyl peptidase 1 (P53634 25-134 limits assumed): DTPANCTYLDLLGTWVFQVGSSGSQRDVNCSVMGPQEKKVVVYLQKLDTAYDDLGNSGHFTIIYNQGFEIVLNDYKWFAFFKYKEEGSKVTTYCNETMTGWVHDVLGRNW
Chain of Dipeptidyl peptidase 1 (P53634 231-394 limits assumed): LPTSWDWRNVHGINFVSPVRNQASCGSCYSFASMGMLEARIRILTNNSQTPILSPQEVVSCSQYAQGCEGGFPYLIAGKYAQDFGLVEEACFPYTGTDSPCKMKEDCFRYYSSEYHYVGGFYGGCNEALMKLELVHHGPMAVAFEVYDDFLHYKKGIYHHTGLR
Chain of Dipeptidyl peptidase 1 (P53634 395-463 limits assumed): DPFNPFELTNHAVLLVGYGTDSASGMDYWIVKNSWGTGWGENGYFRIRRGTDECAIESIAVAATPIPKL
Chain of Cytochrome P450 2D6 (P10635 whole entry): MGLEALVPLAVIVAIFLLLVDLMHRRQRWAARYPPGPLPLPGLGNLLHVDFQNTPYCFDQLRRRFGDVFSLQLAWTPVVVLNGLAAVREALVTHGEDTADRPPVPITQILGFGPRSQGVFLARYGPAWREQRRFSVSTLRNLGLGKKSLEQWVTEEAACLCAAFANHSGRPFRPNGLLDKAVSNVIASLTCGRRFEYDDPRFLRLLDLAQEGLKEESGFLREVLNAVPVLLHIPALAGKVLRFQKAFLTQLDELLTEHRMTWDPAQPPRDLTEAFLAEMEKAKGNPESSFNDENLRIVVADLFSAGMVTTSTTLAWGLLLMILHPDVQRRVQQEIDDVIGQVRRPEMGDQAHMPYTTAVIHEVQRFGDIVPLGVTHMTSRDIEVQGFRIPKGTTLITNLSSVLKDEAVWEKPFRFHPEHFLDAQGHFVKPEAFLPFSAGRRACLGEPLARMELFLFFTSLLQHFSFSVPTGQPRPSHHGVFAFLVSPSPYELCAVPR

IC50 (Cathepsin S [1]): 11 nM | IC50 (Cathepsin K [2]): 290 nM | IC50 (Procathepsin L [3]): > 1000 nM
Compound: CC(=O)N1CCCN(c2ccc(OCc3cc4cnc(C#N)nc4n3CCC3CCCCC3)cc2)CC1

IC50 (Cathepsin S [1]): 10 nM | Ki (Cathepsin S [1]): 4 nM | IC50 (Cathepsin K [2]): 5400 nM | IC50 (Procathepsin L [3]): 6200 nM | Activity (Homo sapiens [4]): > 100 | Activity (Homo sapiens [5]): > 100 | Activity (Homo sapiens [6]): > 100 | Activity (Homo sapiens [7]): > 100 | IC50 (Cathepsin B): > 30 µM | Ki (Dipeptidyl peptidase 1): > 10 µM | Ki (Pro-cathepsin H): > 10 µM | Ki [8]: 650 nM | Activity [9]: Dose-dependent effect | clearance [10]: 51.7 mL/min/kg | half-life [11]: 42 min | bioavailability [12]: 21% | Cmax [13]: 37 nM | Vd [14]: 3.7 L/kg | IC50 [15]: 28 nM | IC50 [16]: > 10 µM | IC50 (Cathepsin K [17]): > 10 µM | IC50 (Procathepsin L [18]): > 10 µM | IC50 (Cathepsin S [19]): 20 nM | Activity (Rattus norvegicus [20]): > 100 | Activity (Rattus norvegicus [21]): > 100 | Activity (Rattus norvegicus [22]): > 100 | Activity (Cytochrome P450 1A2): Not Active | Activity (Cytochrome P450 2C9): Not Active | Activity (Cytochrome P450 2C19): Not Active | Activity (Cytochrome P450 2D6): Not Active | Activity (Cytochrome P450 3A4): Not Active | Activity [27]: Active
Compound: CC(=O)N1CCN(c2ccc(OCc3cc4cnc(C#N)nc4n3CCC3CCC(F)(F)CC3)cc2)CC1
Activity (Rattus norvegicus [23]): Dose-dependent effect | Activity (Rattus norvegicus [24]): inactive | Activity (Rattus norvegicus [25]): 40% | Activity [26]: Non-toxic

IC50 (Cathepsin S [1]): 9 nM | IC50 (Cathepsin K [2]): > 1000 nM | IC50 (Procathepsin L [3]): > 1000 nM
Compound: CC(=O)N1CCN(c2ccc(OCc3cc4cnc(C#N)nc4n3CCC3CCCCC3)cc2F)CC1

IC50 (Cathepsin S [1]): 50 nM | IC50 (Cathepsin K [2]): > 2000 nM | IC50 (Procathepsin L [3]): > 2000 nM
Compound: CC(=O)N1CCN(c2ccc(OCc3cc4cnc(C#N)nc4n3CCC3CCCCCC3)cc2)CC1
